# Reference: PubChem BioAssay
# The source made the active and inactive calls.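 Rule for the calls, unless noted: active = current rise at least 3 SD above the untreated control mean in each of two repeat wells; inactive = the rest.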
# How the values were obtained:
# [1] = thallium flux activation in parental CHO cells, counter-screen for KCNQ1 potentiator project (AID 493006;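 active = duplicate-averaged activation above buffer control mean plus 5 SD of those controls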;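 for activation: fluorescence ratio of max minus min over baseline after K+ and Tl+ depolarization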); conditions: parental CHO-K1 cells, FluxOR thallium flux, at 10 µM; stronger effect = higher value
# Outline: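 Assay system: parental CHO-K1 cells lacking KCNQ1, loaded with FluxOR thallium dye; timing: dye 90 min RT, compound 20 min RT; signal: kinetic thallium-flux fluorescence; repeats: duplicate wells per compound, percent values averaged; benchmarks: buffer and R-L3 controls; reagent: Potassium/thallium depolarization pulse; read-out: fluorescence change ratio scaled 0% buffer, 100% R-L3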
# [2] = target: Potassium voltage-gated channel subfamily KQT member 1 (Homo sapiens) (UniProt P51787); assay: KCNQ1 potassium channel potentiators, confirmation, FluxOR thallium flux, CHO cells, duplicates (AID 493007;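 active = potentiation averaged over duplicate wells exceeding buffer-only control mean by more than 3 SD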;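 for outcome: cells depolarized by a potassium plus thallium sulfate stimulus after compound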); conditions: KCNQ1 cell line, FluxOR thallium flux fluorescence, at 10 µM; stronger effect = higher value, % of reference activator effect, buffer zero
# Potassium voltage-gated channel subfamily KQT member 1 (Homo sapiens), sequence (P51787 whole entry, looked up): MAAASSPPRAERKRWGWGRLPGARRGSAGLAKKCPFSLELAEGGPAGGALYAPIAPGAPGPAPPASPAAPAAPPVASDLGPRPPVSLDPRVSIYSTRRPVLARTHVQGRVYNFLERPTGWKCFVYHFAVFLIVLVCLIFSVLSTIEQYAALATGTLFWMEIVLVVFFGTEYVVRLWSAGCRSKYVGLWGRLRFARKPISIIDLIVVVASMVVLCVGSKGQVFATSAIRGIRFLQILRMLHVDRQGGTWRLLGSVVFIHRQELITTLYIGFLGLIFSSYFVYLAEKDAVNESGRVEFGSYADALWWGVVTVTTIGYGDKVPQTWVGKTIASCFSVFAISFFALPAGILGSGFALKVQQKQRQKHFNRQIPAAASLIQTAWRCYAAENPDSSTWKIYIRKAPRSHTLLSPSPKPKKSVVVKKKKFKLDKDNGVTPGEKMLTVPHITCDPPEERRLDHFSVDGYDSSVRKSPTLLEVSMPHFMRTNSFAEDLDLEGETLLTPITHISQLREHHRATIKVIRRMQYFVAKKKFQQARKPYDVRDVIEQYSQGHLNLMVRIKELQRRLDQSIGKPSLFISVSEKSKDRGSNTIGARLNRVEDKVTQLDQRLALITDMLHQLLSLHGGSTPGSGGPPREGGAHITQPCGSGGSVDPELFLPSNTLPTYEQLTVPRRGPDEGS
# Outline: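 material = CHO cells stably expressing the KCNQ1 potassium channel | repeats = duplicate wells per compound | measure = percent activation between buffer and R-L3 responses | signal = FluxOR thallium-flux fluorescence, kinetic read | schedule = FluxOR dye loading 90 min, compound exposure 20 min, room temperature | control set = buffer and R-L3 controls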
# [3] = target: Potassium voltage-gated channel subfamily KQT member 2 (Rattus norvegicus) (UniProt O88943); assay: rat KCNQ2 channel potentiation, selectivity assay for KCNQ1 potentiator project, KCNQ2-CHO-K1 cells (AID 493009;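 active = mean duplicate potentiation above the buffer control mean plus 5 SD of buffer wells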;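 note: assay conditions were tuned for KCNQ1 rather than KCNQ2 modulators; signal is max minus min fluorescence divided by baseline after thallium stimulus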); conditions: FluxOR thallium flux fluorescence, at 10 µM; stronger effect = higher value, scaled: buffer 0, activator control 100
# Potassium voltage-gated channel subfamily KQT member 2 (Rattus norvegicus), sequence (O88943 whole entry, looked up): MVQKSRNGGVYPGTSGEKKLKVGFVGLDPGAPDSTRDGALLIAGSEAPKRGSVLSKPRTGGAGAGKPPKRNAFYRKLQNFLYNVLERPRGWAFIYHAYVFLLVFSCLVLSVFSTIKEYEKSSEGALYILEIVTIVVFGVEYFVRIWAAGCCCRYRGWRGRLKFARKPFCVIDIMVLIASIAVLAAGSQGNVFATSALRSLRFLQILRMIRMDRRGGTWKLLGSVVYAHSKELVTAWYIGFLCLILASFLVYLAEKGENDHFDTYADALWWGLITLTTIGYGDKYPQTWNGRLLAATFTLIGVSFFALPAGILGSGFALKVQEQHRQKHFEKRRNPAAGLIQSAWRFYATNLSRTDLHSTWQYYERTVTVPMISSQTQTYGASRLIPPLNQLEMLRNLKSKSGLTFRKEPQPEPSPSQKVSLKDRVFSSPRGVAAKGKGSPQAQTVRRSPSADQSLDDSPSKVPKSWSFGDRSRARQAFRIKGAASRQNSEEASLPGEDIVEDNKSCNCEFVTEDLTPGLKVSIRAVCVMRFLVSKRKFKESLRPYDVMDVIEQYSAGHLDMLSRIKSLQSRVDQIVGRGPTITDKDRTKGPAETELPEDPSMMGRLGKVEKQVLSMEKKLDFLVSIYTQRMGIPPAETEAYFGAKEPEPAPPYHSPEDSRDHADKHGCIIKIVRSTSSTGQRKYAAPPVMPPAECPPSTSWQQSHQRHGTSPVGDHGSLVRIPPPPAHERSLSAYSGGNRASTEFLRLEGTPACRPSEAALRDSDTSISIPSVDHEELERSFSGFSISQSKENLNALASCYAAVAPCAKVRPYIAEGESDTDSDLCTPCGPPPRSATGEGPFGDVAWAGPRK
# [4] = target: Potassium voltage-gated channel subfamily KQT member 1 (Homo sapiens) (UniProt P51787); assay: KCNQ1 channel current potentiators, confirmation, orthogonal assay for KCNQ1 potentiator project, IonWorks patch clamp, KCNQ1-CHO cells (AID 493184); conditions: automated patch clamp current, at 10 µM; stronger effect = higher value;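 for current potentiation: percent change of the same well's current before compound addition so 0% = no change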
# Outline: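 Assay system – CHO cells carrying KCNQ1 · Medium – pH 7.4 external bath · Probe or stimulus – depolarizing pulse to +40 mV from -90 mV · Compound dosing – one dose, 10 µM final · Measured by – automated perforated-patch electrophysiology · Measure – % potentiation of steady-state current relative to pre-compound · Repeats – two replicates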
SMILES,outcome [1],outcome [2],outcome [3],outcome [4],potentiation [2],activation [1],potentiation [3],current potentiation [4]
Cc1ccc(C2=NOC(=O)/C2=C\C=C\c2ccccc2)cc1,inactive,inactive,inactive,inactive,,,,
COC(=O)c1c(N2C(=O)CC(Sc3ncccc3C(=O)O)C2=O)sc(C)c1C (stereo not given),inactive,inactive,inactive,inactive,,,,
CCOC(=O)c1c(C)[nH]c(C(=O)Cn2nnc(-c3ccccc3Cl)n2)c1C,inactive,inactive,inactive,inactive,,,,
Cc1ccc(C)c(N2CCN(C(=O)CCS(=O)(=O)c3ccc4c(c3)NC(=O)CO4)CC2)c1,inactive,inactive,inactive,inactive,,,,
OCCCCNCc1ccc(OCc2ccc(Cl)cc2Cl)cc1,inactive,,inactive,inactive,23.5% (active),,,
CCOc1ccc(S(=O)(=O)N2CCCC(C(=O)NCCN3CCOCC3)C2)cc1Cl (stereo not given),,,,inactive,108% (active),260% (active),250% (active),
O=C(c1cc([N+](=O)[O-])cc([N+](=O)[O-])c1)N1CCCc2ccccc21,inactive,inactive,inactive,inactive,,,,
CCc1cc2c(=O)n(CCC(C)C)c(=S)[nH]c2s1,,,,inactive,228% (active),516% (active),499% (active),
O=Cc1ccc2noc(-c3ccc(Cl)cc3)c2c1,inactive,inactive,inactive,inactive,,,,
CCn1c(=S)[nH]c2c(c1=O)C(C)(C)Cc1ccccc1-2,,inactive,inactive,inactive,,150% (active),,
O=C(CN1C(=O)CNC1=O)Nc1cccc(C(F)(F)F)c1,inactive,inactive,inactive,inactive,,,,
NNC(=O)c1sccc1OCc1ccc(Cl)cc1Cl,inactive,inactive,inactive,inactive,,,,
Cc1nn2c(NCc3ccccn3)cc(C(C)C)nc2c1-c1ccccc1,inactive,inactive,inactive,inactive,,,,
CCCCOc1ccc(C(=O)Oc2ccc(C)nc2)cc1,inactive,inactive,inactive,inactive,,,,
COc1ccccc1OCCSc1nc2ccccc2n1CCC(=O)O,inactive,inactive,inactive,inactive,,,,
CCOC(=O)C1CCCN(C(=O)C2CCN(S(=O)(=O)c3ccc4ccccc4c3)CC2)C1 (stereo not given),inactive,inactive,inactive,inactive,,,,
Cc1cccc(/C=C2/S/C(=N/N=C3\CC4CCC3(C)C4(C)C)NC2=O)c1 (stereo not given),inactive,,inactive,inactive,28% (active),,,
COc1ccc(/C=C2\SC(=S)N(NS(=O)(=O)c3ccc(C)cc3)C2=O)c(OC)c1,,,,,77.5% (active),138% (active),261% (active),20.6% (active)
CN(C)c1oc(-c2ccc(OCc3ccc(Cl)cc3)cc2)nc1C#N,inactive,inactive,inactive,inactive,,,,
O=S(=O)(NC(=S)NC1CCCCC1)c1ccc(Cl)cc1,,,,inactive,56.5% (active),191% (active),199% (active),

SMILES,outcome [1],outcome [2],outcome [3],outcome [4],potentiation [2],activation [1],potentiation [3],current potentiation [4]
OC(c1ccccc1)c1cccnc1 (stereo not given),,,,inactive,22% (active),146% (active),155% (active),
O=c1c2ccc(Cl)cc2nc(-c2cccc(C(F)(F)F)c2)n1O,,,,inactive,230% (active),722% (active),756% (active),
C/C(N)=C(/C#N)C(=O)CSc1nc2ccccc2c(=O)n1Cc1ccc(F)cc1,,,,inactive,48.5% (active),178% (active),194% (active),
OC(c1cc(C(F)(F)F)nc2c(Cl)cc(Cl)cc12)C1CCCCN1 (stereo not given),inactive,inactive,inactive,inactive,,,,
CCn1ncc(CN2CCC(C(=O)Nc3cccc(-c4cccc(F)c4)c3)CC2)c1C,inactive,inactive,inactive,inactive,,,,
CCOc1ccc(NC(=S)NC(=O)c2ccco2)cc1,inactive,,,inactive,29% (active),,180% (active),
COc1ccc2c(CCNC(=O)CN3C(=O)c4ccccc4C3=O)c[nH]c2c1,inactive,inactive,inactive,inactive,,,,
CC(=O)N1N=C(N)SC12CCCC2,inactive,inactive,inactive,inactive,,,,
Cc1ccc2nsnc2c1S(=O)(=O)Nc1cccc2nsnc12,,,,inactive,26% (active),143% (active),174% (active),
COCCN(CCOC)Cc1cc(=O)oc2cc3c(cc12)CCC3,,,inactive,inactive,45.5% (active),145% (active),,
COC(=O)c1sc(-c2ccccc2)cc1NC(=O)C1CC1,inactive,inactive,inactive,inactive,,,,
Cc1cccc(NC(=S)NNC(=O)c2csc3c2CCC(C)C3)c1 (stereo not given),,,,inactive,86% (active),193% (active),248% (active),
O=C(NC(=S)Nc1ccc(N2CCCCC2)cc1)c1cccs1,,,,inactive,74.5% (active),158% (active),162% (active),
COc1ccc(-n2nc3c(c2NC(=O)c2ccc4c(c2)OCO4)CS(=O)(=O)C3)cc1,,,,inactive,75.5% (active),224% (active),206% (active),
Oc1c(Br)cc(Br)cc1C=NCc1ccccc1,,,inactive,inactive,21.5% (active),147% (active),,
CC(C)(C)c1ccc(C(=O)NC(=S)Nc2nc3c(s2)CCCC3)cc1,,,,inactive,91% (active),210% (active),217% (active),
O=C(NCc1ccc(F)cc1)C1CCC(CNS(=O)(=O)c2ccccc2)CC1 (stereo not given),inactive,inactive,inactive,inactive,,,,
COc1ccccc1NC(=O)Cn1cnc2c(oc3nc4c(cc32)CCCC4)c1=O,inactive,inactive,inactive,inactive,,,,
Cc1ccc(-n2ncc3c(SCC(=O)NNC(=O)c4ccco4)ncnc32)cc1,inactive,inactive,inactive,inactive,,,,
COC(=O)C1=C(C)Nc2nnnn2C1c1ccc(Cl)cc1Cl (stereo not given),inactive,inactive,inactive,inactive,,,,

SMILES,outcome [1],outcome [2],outcome [3],outcome [4],potentiation [2],activation [1],potentiation [3],current potentiation [4]
CC(Oc1ccc(Br)cc1)C(=O)N1CCC(C(N)=O)CC1 (stereo not given),inactive,inactive,inactive,inactive,,,,
O=c1c(O)c(-c2cccs2)oc2ccccc12,,,,inactive,115% (active),290% (active),289% (active),
O=C(NNC(=S)NC(=O)c1sc2ccccc2c1Cl)c1ccc(Cl)cc1,,,,inactive,168% (active),320% (active),319% (active),
CCOC(=O)c1cccc(C(=O)Nc2nc3ccc(OC)cc3s2)n1,inactive,inactive,inactive,inactive,,,,
CC(C)(C)c1ccc2c(c1)OC(C(=O)N/N=C\c1ccccn1)CO2 (stereo not given),inactive,inactive,inactive,inactive,,,,
Cc1ccc(C)c(NS(=O)(=O)c2cc(C(=O)NCc3ccccn3)ccc2Cl)c1,inactive,inactive,inactive,inactive,,,,
CCc1ccc(OCC(=O)Nc2ccc(S(=O)(=O)N3CCOCC3)cc2)cc1,inactive,inactive,inactive,inactive,,,,
O=C(NC(=S)N1CCCC(C(F)(F)F)C1)c1ccc(F)cc1 (stereo not given),,,,inactive,66.5% (active),296% (active),260% (active),
O=C(CCC(=O)c1ccc(F)cc1)Nc1cc(Cl)cc(Cl)c1,inactive,inactive,inactive,inactive,,,,
Cc1cc(C)n(CCNS(=O)(=O)c2ccccc2)n1,inactive,inactive,inactive,inactive,,,,
COc1ccc(NC(=O)Cc2nnc(SCC(=O)c3ccc(F)cc3)n2C)cc1,inactive,inactive,inactive,inactive,,,,
COc1cccc2sc(N(CCCN(C)C)C(=O)CCS(=O)(=O)c3ccccc3)nc12,inactive,inactive,inactive,inactive,,,,
CCC1(c2ccc(Cl)cc2)NC(=S)N(c2ccccc2)N1 (stereo not given),,,,inactive,150% (active),405% (active),375% (active),
CCCc1cc(-c2n[nH]c(=S)n2C(C)c2ccccc2)cs1 (stereo not given),,,inactive,inactive,37% (active),139% (active),,
Cc1cc(C(=O)N/N=C/C=C/c2ccc3c(c2)OCO3)n[nH]1,inactive,inactive,inactive,inactive,,,,
O=C(N/N=C1/C(=O)c2cccc3cccc1c23)c1ccc(Cl)cc1,,,inactive,inactive,83.5% (active),145% (active),,
Cc1ccc(-c2nc3ncccc3o2)cc1NC(=O)c1cccnc1,inactive,inactive,inactive,inactive,,,,
CCOC(=O)c1sc2nc(C)nc(SCC(=O)N(C)C3CCS(=O)(=O)C3)c2c1C (stereo not given),inactive,,,inactive,17.5% (active),,142% (active),
COn1c(SCc2ccc(C)cc2C)nc2ccccc2c1=O,inactive,inactive,inactive,inactive,,,,
C=CCn1c(O)c(N=NC(=S)Nc2cccc(C)c2)c2ccccc21,,,,inactive,77% (active),225% (active),286% (active),
